{"data": "Assay results of several laboratories", "target": "Tyrosine-protein kinase CSK (CSK, Homo sapiens, UniProt P41240)"}
{"Structure (SMILES)": "COc1cc(/C=C/C(=O)CC(=O)/C=C/c2ccc(O)c(OC)c2)ccc1O", "test": "enzyme activity, inhibitor", "setting": "1 µM", "endpoint": "activity vs control", "result": "78%"}
{"Structure (SMILES)": "O=C1c2ccccc2-c2n[nH]c3cccc1c23", "test": "enzyme activity, inhibitor", "setting": "0.5 µM", "endpoint": "activity vs control", "result": "95.6%"}
{"Structure (SMILES)": "CNC(=O)c1cc(Oc2ccc(NC(=O)Nc3ccc(Cl)c(C(F)(F)F)c3)cc2)ccn1", "test": "enzyme activity, inhibitor", "setting": "10 µM", "endpoint": "inhibition", "result": "22%"}
{"Structure (SMILES)": "C#Cc1cccc(Nc2ncnc3cc(OCCOC)c(OCCOC)cc23)c1", "test": "cell-free assay, inhibitor", "setting": "0.5 µM", "endpoint": "remaining signal", "result": "100%"}
{"Structure (SMILES)": "COc1cc2ncnc(Nc3ccc(Oc4ccccc4)c(C)c3C)c2cc1OC", "test": "enzyme activity, inhibitor", "setting": "1 µM", "endpoint": "inhibition", "result": "49%"}
{"Structure (SMILES)": "FC(F)(F)Oc1cccc(-c2cnc3ccc(-c4ccncc4)nn23)c1", "test": "enzyme activity, inhibitor, radiometric", "setting": "1 µM", "endpoint": "activity vs control", "result": "97%"}
{"Structure (SMILES)": "CCCOc1ccc([C@@H]2[C@@H](C(=O)O)[C@H](c3ccc4c(c3)OCO4)CN2CC(=O)Nc2c(CC)cccc2CC)cc1", "test": "cell-free assay, competition with immobilised ligand", "setting": "1 µM", "endpoint": "remaining binding", "result": "91%"}
{"Structure (SMILES)": "O=C(Nc1cnn(-c2csc(C(=O)NC3COC3)c2)c1)Nc1c(F)cccc1Cl", "test": "enzyme activity, inhibitor", "setting": "5 µM", "endpoint": "remaining activity", "result": "97.5%"}
{"Structure (SMILES)": "COc1cc(-c2cn(C3CCc4ccccc4N(CC(F)(F)F)C3=O)nn2)ccc1-n1ccc(C)n1 (stereo not shown)", "test": "cell-free assay, competition with immobilised ligand", "setting": "1 µM", "endpoint": "remaining binding", "result": "100%"}
{"Structure (SMILES)": "Cc1ccc(C(=O)Nc2ccc(CN3CCN(C)CC3)c(C(F)(F)F)c2)cc1C#Cc1cnc2cccnn12", "test": "enzyme activity, inhibitor", "setting": "23.5 nM", "endpoint": "remaining activity", "result": "15%"}
{"Structure (SMILES)": "C[C@@]1(Cc2ccc(C#N)cc2)C(=O)N(c2cc(Cl)cc(Cl)c2)c2ncc(C(=O)NC3(c4nc(C5CCC5)no4)CC3)n21", "test": "cell-free assay, competition with immobilised ligand", "setting": "1 µM", "endpoint": "remaining binding", "result": "98%"}
{"Structure (SMILES)": "Cc1ccc(NC(=O)c2ccc(C)c(C(F)(F)F)c2)cc1C#Cc1nn(C2CCC(O)CC2)c2ncnc(N)c12 (stereo not shown)", "test": "cell-free assay, inhibitor", "setting": "10 µM", "endpoint": "remaining signal", "result": "-1%"}
{"Structure (SMILES)": "NS(=O)(=O)c1cc(NC(=O)Cc2ccccc2)ccc1Oc1cccc(Cl)c1", "test": "cell-free assay, competition with immobilised ligand", "setting": "1 µM", "endpoint": "remaining binding", "result": "100%"}
{"Structure (SMILES)": "CNc1cc(Oc2cc(C(=O)Nc3cc(N4CCN(C)CC4)cc(C(F)(F)F)c3)ccc2C)ncn1", "test": "target engagement in cells, inhibitor, chemoproteomics", "test system": "Huh-7", "setting": "1 µM", "endpoint": "inhibition", "result": "-15%"}
{"Structure (SMILES)": "COc1cc(Nc2cnc(C#N)c(O[C@H](C)CN(C)C)n2)ncc1-c1cnn(C)c1", "test": "enzyme activity, inhibitor, radiometric", "setting": "1 µM", "endpoint": "remaining activity", "result": "83%"}
{"Structure (SMILES)": "C[C@H](c1cccc(C#N)c1)n1cc(Cl)cc(C(N)=O)c1=N", "test": "cell-free assay, competition with immobilised ligand", "setting": "1 µM", "endpoint": "remaining binding", "result": "100%"}
